The source made the active and inactive calls.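 How the source made its calls, unless noted: active means potentiation averaged over duplicate wells exceeding buffer-only control mean by more than 3 SD; inactive means the rest.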
How the values were obtained:
[1] = nonspecific flux increase, KCNQ1-free cells – parental CHO cells, counter-screen for KCNQ1 potentiator project (AID 493006;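 active means duplicate-averaged activation above buffer control mean plus 5 SD of those controls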;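 on activation: fluorescence ratio of max minus min over baseline after K+ and Tl+ depolarization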); details: parental CHO-K1 cells, FluxOR thallium flux, at 10 µM; active compounds read high
Outline: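 Material: untransfected host CHO-K1 cells with FluxOR thallium dye. Timing: overnight 37 °C plating, 90 min RT dye, 20 min compound. Detection: kinetic FluxOR fluorescence, 10 s baseline, 110 s after stimulus. Read-out basis: max-minus-min fluorescence over baseline, percent of buffer-to-R-L3 span. Replicates: duplicate wells per compound, percent values averaged.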

[2] = molecular target: Potassium voltage-gated channel subfamily KQT member 1 (Homo sapiens) (UniProt P51787); experiment: enhancement of KCNQ1 channel thallium flux – FluxOR thallium flux, CHO cells, duplicates, confirmation (AID 493007); details: KCNQ1 cell line, FluxOR thallium flux fluorescence, at 10 µM; active compounds read high, % of reference activator effect, buffer zero;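 on outcome: cells depolarized by a potassium plus thallium sulfate stimulus after compound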
Outline: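 Test system – KCNQ1-expressing CHO cell line · Incubation – FluxOR dye loading 90 min, compound exposure 20 min, room temperature · Detection – FluxOR Tl+ flux fluorescence, 10 s baseline plus 110 s recording · Controls – buffer-only wells as 0% and R-L3 activator as 100%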

[3] = molecular target: Potassium voltage-gated channel subfamily KQT member 2 (Rattus norvegicus) (UniProt O88943); experiment: KCNQ2 thallium flux enhancement – KCNQ2-CHO-K1 cells, selectivity assay for KCNQ1 potentiator project (AID 493009;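 active means mean duplicate potentiation above the buffer control mean plus 5 SD of buffer wells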;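 further: assay conditions were tuned for KCNQ1 rather than KCNQ2 modulators; signal is max minus min fluorescence divided by baseline after thallium stimulus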); details: FluxOR thallium flux fluorescence, at 10 µM; active compounds read high, scaled: buffer 0, activator control 100
[4] = molecular target: Potassium voltage-gated channel subfamily KQT member 1 (Homo sapiens) (UniProt P51787); experiment: KCNQ1 activators by electrophysiology – IonWorks patch clamp, KCNQ1-CHO cells, orthogonal assay for KCNQ1 potentiator project, confirmation (AID 493184;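 active means current rise at least 3 SD above the untreated control mean in each of two repeat wells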); details: automated patch clamp current, at 10 µM; active compounds read high
Outline: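 Read-out: Percent current increase versus pre-compound level | Assay system: CHO cells carrying KCNQ1 | Measured by: Automated perforated-patch electrophysiology | Medium: External bath solution at pH 7.4 | Dosing: One dose, 10 µM final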

Chain of Potassium voltage-gated channel subfamily KQT member 2 (Rattus norvegicus) (O88943 whole entry, looked up): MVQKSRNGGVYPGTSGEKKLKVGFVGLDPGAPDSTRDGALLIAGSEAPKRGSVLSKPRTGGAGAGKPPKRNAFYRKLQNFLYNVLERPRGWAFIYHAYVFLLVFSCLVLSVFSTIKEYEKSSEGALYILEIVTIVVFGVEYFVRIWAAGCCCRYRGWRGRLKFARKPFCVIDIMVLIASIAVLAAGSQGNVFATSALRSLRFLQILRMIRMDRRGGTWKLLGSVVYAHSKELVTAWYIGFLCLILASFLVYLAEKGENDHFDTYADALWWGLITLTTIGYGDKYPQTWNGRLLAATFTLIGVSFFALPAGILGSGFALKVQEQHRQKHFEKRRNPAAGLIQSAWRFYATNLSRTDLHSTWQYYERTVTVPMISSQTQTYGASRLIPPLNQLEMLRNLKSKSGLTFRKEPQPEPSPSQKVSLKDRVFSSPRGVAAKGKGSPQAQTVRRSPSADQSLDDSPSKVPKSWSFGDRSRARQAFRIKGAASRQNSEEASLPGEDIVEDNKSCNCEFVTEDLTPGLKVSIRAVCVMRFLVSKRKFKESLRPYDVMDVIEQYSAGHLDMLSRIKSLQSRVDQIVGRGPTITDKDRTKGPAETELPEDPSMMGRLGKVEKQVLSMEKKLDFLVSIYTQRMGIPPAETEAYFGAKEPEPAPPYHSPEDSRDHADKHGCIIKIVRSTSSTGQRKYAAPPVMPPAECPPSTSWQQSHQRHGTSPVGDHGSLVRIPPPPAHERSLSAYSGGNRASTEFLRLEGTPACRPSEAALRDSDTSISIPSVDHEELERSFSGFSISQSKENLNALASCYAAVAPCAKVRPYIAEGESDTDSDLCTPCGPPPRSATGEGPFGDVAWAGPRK
Chain of Potassium voltage-gated channel subfamily KQT member 1 (Homo sapiens) (P51787 whole entry, looked up): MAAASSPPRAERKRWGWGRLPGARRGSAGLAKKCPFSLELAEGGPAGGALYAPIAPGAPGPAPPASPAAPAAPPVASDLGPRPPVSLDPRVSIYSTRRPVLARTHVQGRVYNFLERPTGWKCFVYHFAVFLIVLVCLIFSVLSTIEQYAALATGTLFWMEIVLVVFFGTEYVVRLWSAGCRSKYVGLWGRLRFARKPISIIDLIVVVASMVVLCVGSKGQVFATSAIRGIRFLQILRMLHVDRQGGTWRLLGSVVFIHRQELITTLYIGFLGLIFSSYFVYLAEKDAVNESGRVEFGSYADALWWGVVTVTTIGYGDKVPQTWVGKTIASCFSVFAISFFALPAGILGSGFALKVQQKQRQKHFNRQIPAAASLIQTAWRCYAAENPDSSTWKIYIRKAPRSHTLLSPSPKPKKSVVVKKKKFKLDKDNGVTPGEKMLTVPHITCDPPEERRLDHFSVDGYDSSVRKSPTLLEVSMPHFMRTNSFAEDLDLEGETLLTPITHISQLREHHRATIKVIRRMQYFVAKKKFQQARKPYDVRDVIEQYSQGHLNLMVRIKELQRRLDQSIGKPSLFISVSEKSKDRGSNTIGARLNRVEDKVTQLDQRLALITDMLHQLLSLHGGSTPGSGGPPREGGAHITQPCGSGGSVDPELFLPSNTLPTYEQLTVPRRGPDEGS

Structure (SMILES)	outcome [1]	outcome [2]	outcome [3]	outcome [4]	activation [1]	potentiation [2]	potentiation [3]
CCCCn1c(=O)nc2n(-c3ccccc3C)c3ccccc3cc-2c1=O	inactive	inactive	inactive	inactive			
COCCn1c(=S)[nH]c2sc3c(c2c1=O)CCCC3				inactive	325% (active)	106% (active)	312% (active)
Cc1ccc(CN2C(=O)CC(Nc3ccc(N4CCOCC4)cc3)C2=O)cc1 (stereo not given)	inactive	inactive	inactive	inactive			
Cc1ccc(NC(=O)C(=O)NNC(=O)c2cccs2)cc1				inactive	337% (active)	88.5% (active)	326% (active)
O=C(NC(=S)Nc1ccccc1)c1csnn1				inactive	588% (active)	260% (active)	642% (active)
CCOC(=O)/C(C)=N/NC(=O)c1cccc([N+](=O)[O-])c1				inactive	170% (active)	49% (active)	206% (active)
CC(C)CCn1c(=S)[nH]c2ncccc2c1=O		inactive	inactive	inactive	152% (active)		
CCOc1ccc2nc(/N=C/c3c(C)[nH]n(-c4ccccc4)c3=O)sc2c1				inactive	370% (active)	360% (active)	661% (active)
COc1cc2c(cc1OC)C(C)N(C(=S)NC(=O)c1ccccc1)CC2 (stereo not given)		inactive	inactive	inactive	141% (active)		
Oc1cccc2ccc(Nc3ccccn3)nc12	inactive	inactive	inactive	inactive			
COc1cc(Br)cc(/C=N/c2ncn[nH]2)c1O			inactive	inactive	140% (active)	18.5% (active)	
CN(C(=S)NC(=O)c1ccccc1)C1CCCCC1				inactive	228% (active)	29% (active)	186% (active)
COc1cccc(/C=N/Nc2snc(SC)c2C#N)c1O	inactive	inactive	inactive	inactive			
CC1CCN(C(=S)NC(=O)c2ccc(C(C)(C)C)cc2)CC1				inactive	165% (active)	85.5% (active)	284% (active)
Oc1c(CN2CCN(c3ccccn3)CC2)cc(Cl)c2cccnc12				inactive	148% (active)	35% (active)	172% (active)
Cc1cccc(CNC(=O)C2CCCN(c3nn4c(=O)cc(C)nc4s3)C2)c1 (stereo not given)	inactive	inactive	inactive	inactive			
O=C(Nc1ccc2[nH]c(=S)sc2c1)c1ccccc1	inactive			inactive		52% (active)	154% (active)
O=C(CSc1nc2cc(Cl)ccc2s1)c1ccco1	inactive		inactive	inactive		24% (active)	
O=C(NC(=S)N1CCN(c2ccccc2)CC1)c1c(F)cccc1F	inactive	inactive	inactive	inactive			
CN1CCN(c2nc(-c3cccs3)cc(C(F)(F)F)n2)CC1		inactive	inactive	inactive	142% (active)		

Structure (SMILES)	outcome [1]	outcome [2]	outcome [3]	outcome [4]	activation [1]	potentiation [2]	potentiation [3]
O=c1c2c(-c3ccco3)csc2nc(SCc2cn3cccnc3n2)n1-c1ccccc1	inactive	inactive	inactive	inactive			
CS(=O)(=O)N1CCN(Cc2ccc(C(F)(F)F)cc2)CC1	inactive	inactive	inactive	inactive			
COc1ccc(/C(O)=C2/C(=O)C(=O)N(CCCN(C)C)C2c2ccc(Cl)cc2)cc1OC (stereo not given)	inactive	inactive	inactive	inactive			
COc1ccc(N2CCN(S(=O)(=O)c3ccc(OC)c(C(=O)N4CCCCC4)c3)CC2)cc1	inactive	inactive	inactive	inactive			
COc1ccc2nc(/N=C/c3c(C)[nH]n(-c4ccc(C)cc4)c3=O)sc2c1				inactive	340% (active)	273% (active)	518% (active)
S=c1[nH]nc(-c2ccc(Cl)cc2Cl)n1-c1ccc(Cl)cc1				inactive	154% (active)	43% (active)	167% (active)
COC(=O)c1ccccc1NC(=O)Cn1c(=O)n(Cc2ccccc2)c(=O)c2c(C)c(C)sc21	inactive	inactive	inactive	inactive			
COc1ccc(CN2C(=O)C(C)S/C2=N/N=C/c2ccco2)cc1 (stereo not given)	inactive	inactive	inactive	inactive			
CCc1cc2c(=O)n(CCC(C)C)c(=S)[nH]c2s1				inactive	516% (active)	228% (active)	499% (active)
COc1ccc(NS(=O)(=O)c2ccc(N/N=C(\C)c3ccncc3)c([N+](=O)[O-])c2)cc1	inactive	inactive	inactive	inactive			
CC(Oc1ccc(Br)cc1)C(=O)Nc1ccc(S(=O)(=O)N(C)C2CCN(C)CC2)cc1 (stereo not given)				inactive	626% (active)	190% (active)	570% (active)
COc1ccc(N2CCN(CC(=O)Nc3nc(C)cs3)CC2)cc1	inactive	inactive	inactive	inactive			
CC1(C)Cc2c(sc3[nH]c(=S)n(Cc4ccccc4)c(=O)c23)CO1				inactive	191% (active)	63% (active)	198% (active)
O=c1c2cc(NC(=S)NCCCN3CCC(Cc4ccccc4)CC3)ccc2nc2n1CCCCC2	inactive	inactive	inactive	inactive			
O=C(CSc1ncnc2c1cnn2-c1ccc(F)cc1)NC1CCCC1	inactive	inactive	inactive	inactive			
CSC(=S)N/N=C/c1ccccc1				inactive	245% (active)	48.5% (active)	226% (active)
O=C(NC(=S)Nc1nc2ccccc2s1)c1ccco1				inactive	183% (active)	31% (active)	172% (active)
Oc1c(Br)cc(Cl)cc1C=Nc1ccccc1Br				inactive	296% (active)	161% (active)	310% (active)
Cc1ccc(Cn2ncc3c(NN)ncnc32)cc1	inactive	inactive	inactive	inactive			
O=C(NC(=S)N1CCCc2ccccc21)c1ccc([N+](=O)[O-])cc1				inactive	202% (active)	82% (active)	247% (active)

Structure (SMILES)	outcome [1]	outcome [2]	outcome [3]	outcome [4]	activation [1]	potentiation [2]	potentiation [3]
C/C(=N\NS(=O)(=O)c1ccc(Br)cc1)c1cccs1	inactive	inactive	inactive	inactive			
Fc1ccc(-n2nnc(-c3ccccc3)n2)cc1	inactive	inactive	inactive	inactive			
CCC(C)[C@H](N)c1nnc(SCC(=O)Nc2cccc(Cl)c2)o1 (stereo not given in full)				inactive	210% (active)	39.5% (active)	162% (active)
CCCCn1c(SCC(=O)/C(C#N)=C(\C)N)nc2ccccc2c1=O	inactive	inactive	inactive	inactive			
Cc1ccc2nc3c(cc(C(=O)NCC4CCCO4)c(=N)n3C3CCCC3)c(=O)n2c1 (stereo not given)	inactive	inactive	inactive	inactive			
CC1=NN(C(=O)c2csc(C)c2C)C(O)(C(F)(F)F)C1 (stereo not given)	inactive	inactive	inactive	inactive			
CCOc1ccc(-c2noc(CCC(=O)NC3CCCC3)n2)cc1OC	inactive	inactive	inactive	inactive			
CCc1ccc(NC(=O)C(=O)NNC(=O)c2ccc(OC)cc2)cc1				inactive	326% (active)	149% (active)	367% (active)
O=C(O)c1cnn(-c2ccccc2)c1-c1ccncc1				inactive	145% (active)	84% (active)	202% (active)
Cc1c(N=Cc2cc(Br)cc(Br)c2O)cccc1C(=O)O	inactive		inactive	inactive		42% (active)	
COc1ccc(NC(=O)[C@@H]2CC=C[C@@H]3CCN(C4CCCCC4)C(=O)[C@@H]32)cc1	inactive	inactive	inactive	inactive			
Fc1cccc2sc(Nc3nnc(-c4ccccc4)o3)nc12				inactive	531% (active)	198% (active)	481% (active)
Cc1ccc(/C=C/C(=O)C2C(=O)c3ccccc3C2=O)cc1				inactive	227% (active)	58.5% (active)	206% (active)
CCCC(=O)Nc1cc(Cl)ccc1N1CCN(C(=O)CC)CC1	inactive	inactive	inactive	inactive			
COc1ccc(C(=O)O/N=C(\N)Cc2ccc(Cl)cc2)cc1OC	inactive	inactive	inactive	inactive			
Cc1ccccc1-n1cnnc1SCC(=O)N1CCN(c2ccccc2)CC1				inactive	200% (active)	49.5% (active)	206% (active)
Cc1ccc(N=Nc2ccc(O)c3ncccc23)cc1C				inactive	154% (active)	24.5% (active)	190% (active)
CCOC(=O)Cn1c(=S)[nH]c2c(oc3ccc(Cl)cc32)c1=O				inactive	226% (active)	36% (active)	218% (active)
O=C(CN1CCCC1)Nc1ccc2c(c1)CCC2	inactive	inactive	inactive	inactive			
O=C(Nc1ccccc1F)C1C2C=CC3(O2)C1C(=O)N(c1cccnc1)C3C(=O)NC1CCCCC1 (stereo not given)	inactive	inactive	inactive	inactive			

— PubChem BioAssay
